ChEMBL document CHEMBL1124663, “Design, synthesis, antineoplastic activity, and chemical properties of bis(carbamate) derivatives of 4,5-bis(hydroxymethyl)imidazole” (J Med Chem, 1989)

Tests used:
[1] = Retention time was determined; assay type: ADME
Mus musculus [2] = experiment: Body weight difference (BWD) of test animals administered with 60 mg/kg compound is determined on […] tumor cells; assay type: functional
In short: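 MX-1 human mammary xenograft: solid tumour fragment (1 mm3, 0.5 mg) placed as a subrenal capsule implant on day 0 in NCR-nu mice. Fresh saline suspension dosed ip on days 1, 5 and 9. Body weight difference in g (treated minus control) recorded. Assay evaluated on day 11. Six mice per group.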

Mus musculus [3] = experiment: Body weight difference (BWD) of test animals administered with 25 mg/kg compound is determined on day 5 for L1210 tumor cells; assay type: functional
In short: (§1)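 L1210 leukaemia: 10^5 cells implanted ip on day 0 in mice. Freshly prepared saline suspension given ip once daily on days 1–5. Body weight difference in g (treated minus control) taken as day 5 minus day 1. Six animals per dose.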

Mus musculus [4] = experiment: Body weight difference (BWD) of test animals administered with 12.5 mg/kg compound is determined on day 5 for L1210 tumor cells; assay type: functional; in short: as §1
Mus musculus [5] = experiment: Body Weight Difference (BWD) of test animals administered with 25 mg/kg compound is determined on day 5 for P388 tumor cells; assay type: functional
In short: (§2)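 P388 leukaemia: about 10^6 cells in ascitic fluid inoculated ip on day 0 (CD2F1 mice). Compound given ip in normal saline as a freshly prepared solution or suspension, once daily on days 1–5. Treated-minus-control body weight difference in g, taken as day 5 minus day 1 weight. Groups of six.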

Mus musculus [6] = experiment: Ability of 200 mg/kg of compound to kill M5076 tumor cells in mice is expressed as the log of the tumor cell population at the onset of treatment minus the log of the tumor cell population at the end of treatment; assay type: functional
In short: (§3)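 M5076 sarcoma, 10^6 cells ip on day 0 in B6C3F1 mice. Drug given ip as a fresh saline suspension every fourth day (days 1, 5, 9, 13). % T/C is median survival of treated versus control mice, counting long-term survivors. Cures are 60-day survivors. Log cell kill is derived from this.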

Mus musculus [7] = experiment: Ability of 100 mg/kg of compound to kill L1210 tumor cells in mice is expressed as the log of the tumor cell population at the onset of treatment minus the log of the tumor cell population at the end of treatment; assay type: functional
In short: (§4)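 L1210 leukemia, 10^5 cells implanted ip on day 0. Drug given ip daily on days 1-5 as a saline suspension freshly prepared before each injection. Read-out is median survival of treated versus control mice (% T/C), and log cell kill is derived from it.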

Mus musculus [8] = experiment: Ability of 100 mg/kg of compound to kill M5076 tumor cells in mice is expressed as the log of the tumor cell population at the onset of treatment minus the log of the tumor cell population at the end of treatment; assay type: functional; in short: as §3
Mus musculus [9] = experiment: The toxicity day was evaluated on day 5 for L1210 tumor cells of test animals dosed with 200 mg/kg of compound; 0/6; assay type: functional
In short: (§5)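 L1210 leukaemia, 10^5 cells, implanted ip on day 0. Freshly prepared saline suspension dosed ip daily on days 1-5. Toxicity evaluated on day 5 as survivors over animals in the initial test group.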

Mus musculus [10] = experiment: Toxicity day evaluation was carried out on day 5 for animal dosed with 50 mg/kg compound; 6/6; assay type: organism-based; set-up: dose 50 mg/kg; details: in vivo
Mus musculus [11] = experiment: The toxicity day was […] tumor cells of test animals dosed with 400 mg/kg of compound; 1/10; assay type: functional, M5076
In short: (§6)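 M5076 sarcoma, 10^6 cells, inoculated ip into B6C3F1 mice on day 0. Fresh saline suspension given ip every fourth day (days 1, 5, 9, 13). Toxicity survivors were scored on day 5 as survivors over initial group. Body-weight difference was day 14 minus day 1.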

Mus musculus [12] = experiment: The […] for M5076 minus 1 tumor cells of test animals dosed with 50 mg/kg of compound; 10/10; assay type: functional; in short: as §6
Mus musculus [13] = experiment: The toxicity day was evaluated on day 5 for L1210 tumor cells of test animals dosed with 100 mg/kg of compound; 6/6; assay type: functional; in short: as §5
Mus musculus [14] = experiment: Ability of 50 mg/kg of compound to kill L1210 tumor cells in mice is expressed as the log of the tumor cell population at the onset of treatment minus the log of the tumor cell population at the end of treatment; assay type: functional; in short: as §4
Mus musculus [15] = experiment: The percent of the median survival time of test mice compared to control mice, administered with 100 mg/kg compound on day 14 for M5076 minus 1 tumor cells; assay type: functional; in short: as §3
Mus musculus [16] = experiment: The percent of the median survival time of test mice compared to control mice, administered with 12.5 mg/kg compound on day 5 for L1210 tumor cells; assay type: functional; in short: as §4
Mus musculus [17] = experiment: The percent of the median survival time of test mice compared to control mice is % T/C which refers to tumor size in this case. It is determined for mice administered with 100 mg/kg compound on day 11 for MX-1 tumor cells; assay type: functional; details: route intraperitoneal
In short: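 Human MX-1 mammary xenograft, a 1 mm3 (0.5 mg) tumor fragment implanted under the renal capsule of NCR-nu mice on day 0. Drug given ip as a fresh saline suspension on days 1, 5 and 9. Tumor size is assessed on day 11. A negative % T/C is percent shrinkage relative to the initial implant. Survivors in the toxicity group are […].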

Mus musculus [18] = experiment: The percent of the median survival time of test mice compared to control mice is % T/C. It is determined for mice administered with 100 mg/kg compound on day 0 for LOX 1 tumor cells.; assay type: functional; details: route intraperitoneal
Mus musculus [19] = experiment: The percent of the median survival time of test mice compared to control mice is determined for mice administered with 50 mg/kg compound; assay type: functional
Mus musculus [20] = experiment: Ability of 6.25 mg/kg of compound to kill tumor cells in mice is expressed as the log of the tumor cell population at the onset of treatment minus the log of the tumor cell population at the end of treatment; assay type: functional
Mus musculus [21] = experiment: The toxicity day was evaluated on day 0 for LOX tumor cells of test animals dosed with 100 mg/kg of compound; 6/6; assay type: functional
Mus musculus [22] = experiment: The toxicity day was evaluated on day 0 for LOX tumor cells of test animals dosed with 50 mg/kg of compound; 6/6; assay type: functional
Mus musculus [23] = experiment: The toxicity day was […] for M5076 minus 1 tumor cells of test animals dosed with 100 mg/kg of compound; 10/10; assay type: functional; in short: as §6
Mus musculus [24] = experiment: The percent of the median survival time of test mice compared to control mice, administered with 25 mg/kg compound on day 5 for L1210 tumor cells; assay type: functional; in short: as §4
Mus musculus [25] = experiment: The percent of the median survival time of test mice compared to control mice, administered with 50 mg/kg compound on day 5 for L1210 tumor cells; assay type: functional; in short: as §4
Mus musculus [26] = experiment: The percent of the median survival time of test mice compared to control mice, administered with 50 mg/kg compound on day 14 for M5076 minus 1 tumor cells; assay type: functional; in short: as §3
Mus musculus [27] = experiment: Toxicity day evaluation was carried out on day 5 for animal dosed with 12.5 mg/kg compound; 6/6; assay type: organism-based; set-up: dose 12.5 mg/kg; details: in vivo
Mus musculus [28] = experiment: Body Weight Difference (BWD) of test animals administered with 12.5 mg/kg compound is determined on day 5 for P388 tumor cells; assay type: functional; in short: as §2
Mus musculus [29] = experiment: Body weight difference (BWD) of test animals administered with 25 mg/kg compound is determined on day 10 for LOX tumor cells.

CNC(=O)OCc1nc(SC)n(C)c1COC(=O)NC
TR [1]: 39 min
BWD (Mus musculus [2]): -1.9 g
BWD (Mus musculus [3]): 0 g
BWD (Mus musculus [4]): -0.2 g
BWD (Mus musculus [5]): -1.4 g
KE (Mus musculus [6]): 0.98
KE (Mus musculus [7]): -0.29
KE (Mus musculus [8]): -0.34
Survivors / animals tested (Mus musculus [9]): 0
Survivors / animals tested (Mus musculus [10]): 6
Survivors / animals tested (Mus musculus [11]): 1
Survivors / animals tested (Mus musculus [12]): 10
Survivors / animals tested (Mus musculus [13]): 6
KE (Mus musculus [14]): -1.94
T/C (Mus musculus [15]): 151%
T/C (Mus musculus [16]): 103%
T/C (Mus musculus [17]): -73%
T/C (Mus musculus [18]): 365%
T/C (Mus musculus [19]): 184%
KE (Mus musculus [20]): -0.83
Survivors / animals tested (Mus musculus [21]): 6
Survivors / animals tested (Mus musculus [22]): 6
Survivors / animals tested (Mus musculus [23]): 10
T/C (Mus musculus [24]): 111%
T/C (Mus musculus [25]): 124%
T/C (Mus musculus [26]): 119%
Survivors / animals tested (Mus musculus [27]): 6
BWD (Mus musculus [28]): -1.2 g
BWD (Mus musculus [29]): -3 g
